The full list was thinned out, with hits kept by preference.
TLR4 MyD88 comp: inhibitors of TLR4-MyD88 association in cells, primary screen, cell-based, HeLa CL3-4, BLA complementation, FRET ratio; HeLa CL3-4 TLR4/MyD88 BLA complementation; Toll-like receptor 4 (Homo sapiens) + Myeloid differentiation primary response protein …; AID 861, 2007; 0.18% of 200,000 active; inhibition, % at 8.4 µM; in the data active = inhibition above about 25%
TLR9-MyD88 inh: inhibitors of TLR9-MyD88 association in cells, primary screen, cell-based, CHO, BLA complementation, fluorescence | 0.21% of 340,000 active | CCF4 FRET ratio | inhibition, % at 4.98 µM | AID 504734, 2011;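 active = inhibition above the mean over all tested compounds plus 3 SD, cut at about 21% in these data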
CHOP UPR activ: activators of apoptotic CHOP UPR arm, primary screen, cell-based, CHO-CHOP luciferase reporter, luminescence, uHTS; 0.34% of 330,000 active; UPR activation; percent of tunicamycin response over DMSO baseline; activation, % at 10 µM;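 active = at 10 µM dose, activation of 40% or more, normalized to positive control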
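measured by = luciferase luminescence | assay system = CHO-CHOP cells, stable luciferase reporter of PERK-eIF2a-CHOP signalling | amount = 500 reporter cells seeded per well | timing = 6 h compound exposure at 37 °C after overnight seeding | controls = positive tunicamycin 10 µg/mL, negative DMSO alone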
NOD2-RIPK2 inh: NOD2-RIPK2 binding disruptors in cells, primary screen, fluorescence, CHO cells, BLA complementation; Receptor-interacting serine/threonine-protein kinase 2 (Homo sapiens), O43353; CCF4 ratio; inhibition, % at 4.98 µM; 0.38% of 360,000 active; in the data active = inhibition above about 21%
UPR XBP1 act: activators of adaptive XBP1 UPR arm, primary screen, cell-based, CHO-XBP1 luciferase reporter, luminescence, uHTS; IRE1-XBP1 UPR activation; percent of tunicamycin response, DMSO as zero; activation, % at 20 µM; 0.33% of 330,000 active;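 active = versus positive control, 20 µM dose yields 30% or more activation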
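Material: CHO-XBP1 cells stably carrying IRE1-XBP1-driven luciferase reporter / Amount: 1000 cells per well / Compound: 20 µM, 1% DMSO / Times: 6 h treatment, 37 °C / Detection: luciferase luminescence / Measure: % activation of reporter signal versus tunicamycin and DMSO controls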
CHOP inhibitor: inhibitors of CHOP promoter induction, primary screen, cell-based, unfolded protein response, luciferase reporter | CHO-K1 CHOP-promoter luciferase, tunicamycin-induced, 15-18 h | inhibition, % at 10 µM | 3.8% of 220,000 active | AID 2732, 2010;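 active = compounds that reduced the stress-induced luciferase reporter signal by more than about 70% of percent inhibition, limit read from the data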
CHOP inh conf: retest of CHOP induction inhibitors, confirmation, cell-based; CHO-CHOP promoter luciferase reporter, tunicamycin-induced, luminescence; inhibition, % at 10 µM; shares compounds with CHOP inhibitor; 45% of 2,100 active;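 active = mean of three repeat readings of reporter signal inhibition above a set limit, cut at about 70% in these data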
Each line names hits and unclear results; the compound was inactive in the other large screens (follow-up assays come after a bar, where shown).

CCOC(=O)c1c(C)[nH]c(C(=O)COC(=O)C2CC(=O)N(Cc3ccccc3)C2)c1C (configuration not stated)	CHOP inhibitor 101 | CHOP inh conf inactive
Cc1ccccc1N=C(NOCc1ccccc1)c1nonc1N	CHOP inhibitor 100 | CHOP inh conf inactive
Cc1cc(Cl)c(S(=O)(=O)N2CCN(c3cccc(C)c3C)CC2)cc1OCC(N)=O	CHOP inhibitor 107 | CHOP inh conf inactive
CC(C)CSc1nc2c(c(=O)[nH]c(=O)n2C)n1CCc1ccccc1	none
CCCCC[C@@H](C)N1C[C@H](COCc2ccccc2)Oc2cc(N3CC[C@@H](O)C3)ccc2S1(=O)=O	none (no result: TLR4 MyD88 comp, TLR9-MyD88 inh, CHOP UPR activ, UPR XBP1 act, CHOP inhibitor)
Cc1ccc(-c2ccc(/C=C3/NC(=O)NC3=O)o2)cc1[N+](=O)[O-]	CHOP inhibitor 98 (no result: CHOP UPR activ, UPR XBP1 act) | CHOP inh conf inactive
COCCNC(=O)C1(C)CCN(C(=O)c2cc(C)n(C(C)(C)C)n2)C1 (configuration not stated)	none (no result: TLR4 MyD88 comp, TLR9-MyD88 inh, CHOP UPR activ, UPR XBP1 act, CHOP inhibitor)
NC(=O)C1=C(c2ccccc2)c2ccccc2C1=O	none (no result: TLR4 MyD88 comp, CHOP UPR activ, UPR XBP1 act, CHOP inhibitor)
Cc1ccc2c(c1)c1c(n2CC(O)Cn2c(C)nc3ccccc32)CCCC1 (configuration not stated)	CHOP inhibitor 98 | CHOP inh conf 82
CCCOC(=O)c1ccc(Oc2c(-c3ccc(OCC)cc3O)n[nH]c2C)cc1	CHOP inhibitor 113 | CHOP inh conf 118
Cn1c(=O)[nH]c(=O)c2[nH]c(N(Cc3ccccc3)Cc3ccccc3)nc21	CHOP inhibitor 111 | CHOP inh conf 114
CCN1CCN(c2cc(C)c3cc(NC(=S)N4CCN(c5ccc(F)cc5)CC4)ccc3n2)CC1	CHOP inhibitor 106 | CHOP inh conf inactive
O=[N+]([O-])c1ccc(Nc2c3ccccc3nc3ccccc23)cc1	none
CCn1c(/C=C/c2c[nH]c3ccccc23)nc2ccccc2c1=O	none
O=S(=O)(NCc1cc(-c2ccc(Cl)cc2)no1)c1ccc(Cl)cc1	CHOP inhibitor 102 | CHOP inh conf inactive
O=C1CSC(=S)N1Cc1ccccc1	none (no result: TLR4 MyD88 comp, CHOP UPR activ, UPR XBP1 act, CHOP inhibitor)
CCn1c(O)c(/C=N/N=C2CCCCC2)c2cc(C3=NNC(=O)CC3)ccc21	none (no result: TLR4 MyD88 comp)
OC(Cc1cccc(Br)c1)c1ncc(-c2ccccc2C(F)(F)F)[nH]1 (configuration not stated)	none (no result: TLR4 MyD88 comp, TLR9-MyD88 inh, CHOP UPR activ, UPR XBP1 act, CHOP inhibitor)
NC(N)=NCCSSCCN=C(N)N	none (no result: TLR4 MyD88 comp, TLR9-MyD88 inh, CHOP UPR activ, NOD2-RIPK2 inh, UPR XBP1 act)
O=C1c2[nH]nc(-c3ccccc3O)c2C(c2cccc(Cl)c2)N1CC1CCCO1 (configuration not stated)	none
Cc1c(C(=O)Nc2ccc3oc(-c4cccnc4)nc3c2)oc2ccccc12	CHOP inhibitor 100 | CHOP inh conf inactive
O=C(/C=C/[C@H]1O[C@@H](n2cnc3c(NC(=O)c4ccccc4)ncnc32)[C@H](O)[C@@H]1O)NC1CCCCC1	none (no result: TLR4 MyD88 comp, TLR9-MyD88 inh, CHOP UPR activ, UPR XBP1 act, CHOP inhibitor)
C[C@H]1CN([C@@H](C)CO)C(=O)CCCn2cc(nn2)CO[C@@H]1CN(C)S(=O)(=O)c1ccc(Oc2ccccc2)nc1	none (no result: TLR4 MyD88 comp, CHOP UPR activ, UPR XBP1 act, CHOP inhibitor)
COC(=O)C1CC2=C(CCC2=O)N(c2ccccc2)C1=O (configuration not stated)	none (no result: TLR4 MyD88 comp, CHOP UPR activ, UPR XBP1 act, CHOP inhibitor)
Cc1ccc2nc(/C(C#N)=C\c3ccc(Oc4ccc([N+](=O)[O-])cn4)cc3)[nH]c2c1	CHOP inhibitor 97 (no result: CHOP UPR activ, UPR XBP1 act) | CHOP inh conf inactive
Cc1ccc(-c2nc3ccccc3s2)cc1NC(=O)c1cc(-n2cnnc2)ccc1Cl	CHOP inhibitor 100 | CHOP inh conf inactive
S=C(NC1CCCCCC1)NC1CCCC1	none
O=C(Nc1cccc(OC(F)(F)F)c1)C1Cc2c(-c3ccccc3Oc3ccccc3)ccnc2O1 (configuration not stated)	none (no result: TLR4 MyD88 comp, TLR9-MyD88 inh, CHOP UPR activ, UPR XBP1 act, CHOP inhibitor)
